The target in data set [1] is T1, Histone deacetylase 7 (Homo sapiens) (UniProt Q8WUI4).
T1 sequence (whole entry): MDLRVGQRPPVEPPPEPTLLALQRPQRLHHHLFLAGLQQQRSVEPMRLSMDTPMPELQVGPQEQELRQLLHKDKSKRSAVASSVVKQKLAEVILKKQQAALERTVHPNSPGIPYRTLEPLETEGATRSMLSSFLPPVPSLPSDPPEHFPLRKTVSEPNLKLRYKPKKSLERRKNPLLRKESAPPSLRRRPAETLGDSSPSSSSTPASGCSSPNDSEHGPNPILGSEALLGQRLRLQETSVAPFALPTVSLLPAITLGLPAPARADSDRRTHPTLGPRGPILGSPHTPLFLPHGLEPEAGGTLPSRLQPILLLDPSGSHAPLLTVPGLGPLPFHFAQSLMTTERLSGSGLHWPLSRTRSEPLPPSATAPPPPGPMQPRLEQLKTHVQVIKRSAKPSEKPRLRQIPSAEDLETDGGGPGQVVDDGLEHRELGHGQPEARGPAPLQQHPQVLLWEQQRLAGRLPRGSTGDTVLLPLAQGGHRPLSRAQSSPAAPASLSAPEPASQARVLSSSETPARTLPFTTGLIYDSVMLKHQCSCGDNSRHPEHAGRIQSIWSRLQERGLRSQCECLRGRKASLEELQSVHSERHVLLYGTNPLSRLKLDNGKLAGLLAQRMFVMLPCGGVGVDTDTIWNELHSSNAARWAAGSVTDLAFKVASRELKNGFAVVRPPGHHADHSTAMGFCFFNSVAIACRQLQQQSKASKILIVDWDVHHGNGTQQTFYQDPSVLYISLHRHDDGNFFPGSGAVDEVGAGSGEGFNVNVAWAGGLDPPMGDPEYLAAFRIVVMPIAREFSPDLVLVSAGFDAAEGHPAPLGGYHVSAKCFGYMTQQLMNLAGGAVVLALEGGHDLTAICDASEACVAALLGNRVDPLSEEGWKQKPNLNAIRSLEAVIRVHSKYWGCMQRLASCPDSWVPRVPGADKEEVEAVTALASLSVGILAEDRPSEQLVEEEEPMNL
As to the kind of experiment: Inhibition of HDAC7 (unknown origin).

The target of data set [2] is T2, NAD-dependent protein deacetylase sirtuin-2 (Homo sapiens) (UniProt Q8IXJ6).
T2 sequence (whole entry): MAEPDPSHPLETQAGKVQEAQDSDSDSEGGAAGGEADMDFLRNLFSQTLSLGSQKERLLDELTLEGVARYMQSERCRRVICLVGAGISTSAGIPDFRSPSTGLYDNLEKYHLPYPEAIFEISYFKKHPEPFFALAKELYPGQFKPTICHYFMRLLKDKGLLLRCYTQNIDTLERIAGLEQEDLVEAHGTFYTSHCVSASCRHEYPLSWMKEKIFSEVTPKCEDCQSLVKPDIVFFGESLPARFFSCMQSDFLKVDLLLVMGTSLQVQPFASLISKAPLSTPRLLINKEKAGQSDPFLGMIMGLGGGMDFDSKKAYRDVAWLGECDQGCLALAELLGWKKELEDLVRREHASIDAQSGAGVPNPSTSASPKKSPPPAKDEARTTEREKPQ
Kind of data set: Inhibition of His-tagged human recombinant SIRT2 expressed in Escherichia coli at 20 uM using Cbz-Lys(Ac)-AMC as substrate by fluorescence assay. The essentials:
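Fluorescence deacetylase assay with in-house Cbz-Lys(Ac)-AMC substrate. Values are means of three experiments on racemic material. Single-point lines were tested at 20 µM, and less than 20% inhibition was scored as no inhibition.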

Data set [3] addresses T3, NAD-dependent protein deacetylase sirtuin-1 (Homo sapiens, UniProt Q96EB6).
T3 sequence (Q96EB6 whole entry): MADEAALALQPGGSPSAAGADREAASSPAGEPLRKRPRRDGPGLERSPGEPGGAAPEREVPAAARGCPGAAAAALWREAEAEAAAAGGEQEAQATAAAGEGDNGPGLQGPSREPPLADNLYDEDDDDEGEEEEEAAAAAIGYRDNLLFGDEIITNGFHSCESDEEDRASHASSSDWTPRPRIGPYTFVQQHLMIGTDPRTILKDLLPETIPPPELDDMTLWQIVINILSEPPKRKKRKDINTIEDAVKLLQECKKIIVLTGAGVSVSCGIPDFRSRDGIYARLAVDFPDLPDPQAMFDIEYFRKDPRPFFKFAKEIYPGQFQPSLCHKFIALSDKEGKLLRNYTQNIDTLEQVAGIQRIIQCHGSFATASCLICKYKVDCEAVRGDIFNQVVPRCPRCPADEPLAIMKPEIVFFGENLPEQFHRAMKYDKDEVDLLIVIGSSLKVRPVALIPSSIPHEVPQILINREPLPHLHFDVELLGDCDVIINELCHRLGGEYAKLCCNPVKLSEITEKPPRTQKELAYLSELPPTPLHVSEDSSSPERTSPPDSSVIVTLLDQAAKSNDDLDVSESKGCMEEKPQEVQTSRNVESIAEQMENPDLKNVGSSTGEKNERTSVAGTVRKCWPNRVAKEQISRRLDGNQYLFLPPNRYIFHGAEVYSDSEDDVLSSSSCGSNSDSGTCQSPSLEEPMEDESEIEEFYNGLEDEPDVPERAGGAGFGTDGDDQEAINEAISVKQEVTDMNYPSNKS
Kind of data set: Inhibition of His-tagged human recombinant SIRT1 expressed in Escherichia coli using Cbz-Lys(Ac)-AMC as substrate by fluorescence assay.

For data set [4], the target named is Histone deacetylase 4 (Homo sapiens) (UniProt P56524). Kind of data set: Inhibition of HDAC4 (unknown origin).
Data set [5] addresses Histone deacetylase 5 (Homo sapiens) (UniProt Q9UQL6). As to the kind of experiment: Inhibition of HDAC5 (unknown origin).
In data set [6] the target is T4, NAD-dependent protein deacetylase sirtuin-1 (Homo sapiens) (UniProt Q96EB6).
T4 sequence (whole entry): T3 sequence (Q96EB6 whole entry)
As to the kind of experiment: Inhibition of SIRT1-mediated endogenous p53 deacetylase activity in human Namalwa cells assessed as concentration required to […] to twice the basal level after 3 hrs by ELISA. In kind it is cell-based. Summed up: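 Namalwa cells, 50,000/well, were exposed 3 h at 37 °C, 5% CO2, to 0.005–50 µM final (0.95% DMSO). Lysates were ELISA-captured on anti-p53 (DO-1), probed overnight with anti-acetyl-Lys382-p53, then HRP conjugate and Amplex Red (15 min; ex 550/em 610 nm). IC2xB is the concentration doubling basal (lowest) fluorescence. Means of three experiments.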
On the technique in general: ELISA stands for enzyme-linked immunosorbent assay.

For data set [7], the target named is T5, NAD-dependent protein deacetylase sirtuin-2 (Homo sapiens, UniProt Q8IXJ6).
T5 sequence (Q8IXJ6 whole entry): T2 sequence (whole entry)
As to the kind of experiment: Inhibition of His-tagged human recombinant SIRT2 expressed in Escherichia coli using Cbz-Lys(Ac)-AMC as substrate by fluorescence assay.

In a further data set the test system is Plasma. As to the kind of experiment: Metabolic stability in mouse plasma. In kind it is ADME, cell-free.
Data set [8] can be described thus: Oral bioavailability in rat. As to conditions: in vivo. In kind it is ADME, organism-based.
A short description of data set [9]: Half life in rat. In kind it is ADME, organism-based. As to conditions: in vivo.
A short description of data set [10]: Clearance in rat. As to conditions: in vivo. In kind it is ADME, organism-based.
In data set [11] the target is Histone deacetylase 5 (Homo sapiens) (UniProt Q9UQL6). Kind of data set: Inhibition of HDAC5 (unknown origin) at 20 uM.
For data set [12], the target named is T1, Histone deacetylase 7 (Homo sapiens). As to the kind of experiment: Inhibition of HDAC7 (unknown origin) at 20 uM.

Usually inhibition stands for how much of the control response was suppressed. A word on the IC50: it is the midpoint of a concentration-inhibition curve. In general, bioavailability refers to the share of a dose that reaches the circulation, judged against a reference dose that is usually intravenous. Higher therefore signals good availability. For orientation: half-life means how long it takes for the measured level to halve. In general, clearance refers to a measure of how efficiently the substance is removed, as volume per time. Low values mean a low capacity for elimination, high ones a high capacity for elimination.

The source made the active and inactive calls. The calls are words filed in the database; no cut-off is given here.

Chain of Histone deacetylase 5 (Homo sapiens) (Q9UQL6 whole entry): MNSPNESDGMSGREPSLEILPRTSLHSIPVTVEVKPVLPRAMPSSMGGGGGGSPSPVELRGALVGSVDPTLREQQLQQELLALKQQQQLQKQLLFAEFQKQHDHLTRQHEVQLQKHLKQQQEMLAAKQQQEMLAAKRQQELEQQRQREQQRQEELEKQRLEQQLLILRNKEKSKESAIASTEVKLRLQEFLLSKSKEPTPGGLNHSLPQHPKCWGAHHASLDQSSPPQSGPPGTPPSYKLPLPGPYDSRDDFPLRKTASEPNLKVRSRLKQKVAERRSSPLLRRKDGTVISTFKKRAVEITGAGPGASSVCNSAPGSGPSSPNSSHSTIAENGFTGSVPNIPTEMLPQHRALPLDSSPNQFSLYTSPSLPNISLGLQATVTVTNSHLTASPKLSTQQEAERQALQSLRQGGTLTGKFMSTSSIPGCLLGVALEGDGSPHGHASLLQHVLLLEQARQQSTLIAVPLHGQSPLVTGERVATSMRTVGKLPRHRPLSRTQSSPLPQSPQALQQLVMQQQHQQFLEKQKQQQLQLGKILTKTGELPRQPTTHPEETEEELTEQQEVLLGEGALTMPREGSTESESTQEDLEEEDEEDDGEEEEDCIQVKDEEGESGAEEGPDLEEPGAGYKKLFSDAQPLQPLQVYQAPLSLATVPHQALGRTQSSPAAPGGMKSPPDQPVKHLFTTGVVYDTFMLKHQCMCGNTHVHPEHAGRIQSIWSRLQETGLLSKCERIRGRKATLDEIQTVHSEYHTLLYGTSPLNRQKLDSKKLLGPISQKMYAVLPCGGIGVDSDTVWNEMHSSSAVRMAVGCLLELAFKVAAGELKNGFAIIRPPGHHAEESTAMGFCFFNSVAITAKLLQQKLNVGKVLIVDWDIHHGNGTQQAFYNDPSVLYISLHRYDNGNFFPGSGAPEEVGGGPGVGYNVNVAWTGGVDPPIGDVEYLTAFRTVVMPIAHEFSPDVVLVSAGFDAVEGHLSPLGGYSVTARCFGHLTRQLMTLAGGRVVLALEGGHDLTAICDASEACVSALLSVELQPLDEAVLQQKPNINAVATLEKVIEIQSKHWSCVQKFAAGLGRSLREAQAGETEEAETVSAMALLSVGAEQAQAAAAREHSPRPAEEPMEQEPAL
Chain of Histone deacetylase 4 (Homo sapiens) (P56524 whole entry): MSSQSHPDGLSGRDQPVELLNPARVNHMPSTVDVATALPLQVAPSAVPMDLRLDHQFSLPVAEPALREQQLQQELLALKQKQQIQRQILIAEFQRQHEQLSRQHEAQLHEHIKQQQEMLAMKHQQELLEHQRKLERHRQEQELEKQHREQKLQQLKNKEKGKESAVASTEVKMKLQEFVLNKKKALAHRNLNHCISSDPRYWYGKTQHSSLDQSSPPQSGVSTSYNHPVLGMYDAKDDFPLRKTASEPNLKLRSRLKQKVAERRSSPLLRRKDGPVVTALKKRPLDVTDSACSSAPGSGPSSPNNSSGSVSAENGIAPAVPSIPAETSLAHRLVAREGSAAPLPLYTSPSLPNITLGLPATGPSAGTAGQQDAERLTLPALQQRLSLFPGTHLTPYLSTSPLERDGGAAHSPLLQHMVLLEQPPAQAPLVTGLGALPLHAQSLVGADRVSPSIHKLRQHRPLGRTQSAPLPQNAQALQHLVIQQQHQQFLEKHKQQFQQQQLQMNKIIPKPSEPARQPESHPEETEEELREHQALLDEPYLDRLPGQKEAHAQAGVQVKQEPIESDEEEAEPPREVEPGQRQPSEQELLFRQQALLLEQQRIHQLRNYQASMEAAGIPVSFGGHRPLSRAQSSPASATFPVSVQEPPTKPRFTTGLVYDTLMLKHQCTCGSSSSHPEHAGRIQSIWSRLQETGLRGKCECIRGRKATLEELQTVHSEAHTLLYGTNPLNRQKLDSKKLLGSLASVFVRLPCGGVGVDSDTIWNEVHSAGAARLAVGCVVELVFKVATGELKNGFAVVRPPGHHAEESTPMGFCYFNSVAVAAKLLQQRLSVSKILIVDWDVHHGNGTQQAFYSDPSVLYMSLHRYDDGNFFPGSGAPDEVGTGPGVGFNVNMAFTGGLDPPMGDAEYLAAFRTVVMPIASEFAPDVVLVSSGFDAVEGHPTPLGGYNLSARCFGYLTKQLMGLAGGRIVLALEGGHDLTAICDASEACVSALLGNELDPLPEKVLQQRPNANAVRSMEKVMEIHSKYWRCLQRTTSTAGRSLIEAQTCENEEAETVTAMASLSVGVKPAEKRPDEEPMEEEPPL

Turning to `NC(=O)C1CCCc2c(-c3ccc(Br)cc3)n[nH]c21` (racemic), the inhibition result in data set [1], in [4] and in [5] was “inactive” throughout. Also, the inhibition in data set [2] was found to be 47%. Also, the half-maximal inhibitory concentration (IC50) in data set [3] stood at 1900 nM. Also, the INH in data set [6] amounted to 1.5 µM.
For the molecule `NC(=O)C1CCCCc2c(-c3ccc(Cl)cc3)n[nH]c21` (racemic), the inhibition result in [1], in [4] and in data set [5] was “inactive” each time. Also, the IC50 in [7] came out at 6800 nM; in data set [3] it was 2100 nM. Further, in data set [6], the INH is 0.8 µM.
With `NC(=O)C1CCCc2c(-c3ccc(Cl)cc3)n[nH]c21` (racemic), the inhibition result in data set [1], in data set [4] and in data set [5] was “inactive” throughout. In addition, in the data set with Plasma, the Stability result is “Stable”. The molecule further returned a bioavailability in data set [8] of 20%. The inhibition in data set [2] amounted to 43%. Also, in [3], the half-maximal inhibitory concentration (IC50) is 1000 nM. Further, the half-life in data set [9] is 1.1 h. This molecule gave a clearance in data set [10] of 30 mL/min/kg. The INH in [6] amounted to 0.5 µM.
With `NC(=O)C1CCCc2c(-c3nc4ccccc4s3)n[nH]c21` (racemic), the inhibition entry in [1], in data set [4] and in data set [5] was “inactive” each time. The IC50 in [7] was determined as 8300 nM; in [3], 2200 nM. Besides, the INH in data set [6] came out at 0.9 µM.
In the case of `Cc1ccc(-c2n[nH]c3c2CCCC3C(N)=O)cc1` (racemic), the inhibition entry in data set [1], in data set [4] and in data set [5] was “inactive” each time. Also, the inhibition in data set [2] was 36%. Besides, the IC50 in data set [3] came out at 6200 nM.
For `CC1(C)Cc2c(-c3ccc(Cl)cc3)n[nH]c2C(C(N)=O)C1` (racemic), the inhibition result in data set [1], in data set [4] and in [5] was “inactive” in each case. The figures for the IC50 in data set [7] and in data set [3] were 1700 nM and 800 nM, respectively. In addition, in the data set on Plasma, the Stability entry is listed as “Stable”. The molecule further displayed a bioavailability in data set [8] of 23%. This molecule also gave a half-life in data set [9] of 5.1 h. Besides, the clearance in [10] is 5 mL/min/kg. For the same molecule, the INH in [6] was found to be 1.2 µM.
Take `NC(=O)C1CCCc2c(-c3ccc(Cl)c(Cl)c3)n[nH]c21` (racemic): the figures for the IC50 in data set [7] and in data set [3] were 14800 nM and 1200 nM, respectively. Besides, the inhibition entry in [11] and in [12] was “inactive” each time. In addition, the INH in data set [6] came out at 1.2 µM.
With `NC(=O)C1CCCc2c(-c3cc4ccccc4s3)n[nH]c21` (racemic), the inhibition result in data set [1], in data set [4] and in data set [5] was “inactive” throughout. Moreover, the values for the IC50 in data set [7] and in data set [3] were 5300 nM and 1700 nM, respectively.
In the case of `NC(=O)C1CCCc2c(-c3cc4ccccc4o3)n[nH]c21` (racemic), the inhibition entry in data set [1], in data set [4] and in [5] was “inactive” throughout. For the same molecule, the IC50 in [7] stood at 9000 nM; in data set [3], 3100 nM.
With `NC(=O)C1CCCc2c(-c3cc(Br)cs3)n[nH]c21` (racemic), the inhibition entry in [1], in data set [4] and in [5] was “inactive” each time. Further, the inhibition in [2] is less than 20%. Also, the IC50 in [3] turned out to be 11000 nM.
In the case of `Cn1c(-c2n[nH]c3c2CCCC3C(N)=O)cc2ccccc21` (racemic), the inhibition entry in data set [1], in data set [4] and in [5] was “inactive” in each case. In addition, the values for the half-inhibitory concentration (IC50) in data set [7] and in data set [3] were 7800 nM and 2700 nM, respectively.

These data come from ChEMBL document CHEMBL3425433, “Discovery of bicyclic pyrazoles as class III histone deacetylase SIRT1 and SIRT2 inhibitors” (Bioorg Med Chem Lett, 2015).
